Calls of active or inactive are those of the source. No cut-off for these calls is given here.
Assays:
Type in all cases: cell-based
[1] = target: T1, Antigen-presenting glycoprotein CD1d (Homo sapiens) (UniProt P15813); assay: Binding affinity to C1R-hCD1d expressed in human B cells assessed as activation of IFN-gamma release in human iNKT cells upto 100 ng/ml after 36 hrs by ELISA
T1 sequence (whole entry): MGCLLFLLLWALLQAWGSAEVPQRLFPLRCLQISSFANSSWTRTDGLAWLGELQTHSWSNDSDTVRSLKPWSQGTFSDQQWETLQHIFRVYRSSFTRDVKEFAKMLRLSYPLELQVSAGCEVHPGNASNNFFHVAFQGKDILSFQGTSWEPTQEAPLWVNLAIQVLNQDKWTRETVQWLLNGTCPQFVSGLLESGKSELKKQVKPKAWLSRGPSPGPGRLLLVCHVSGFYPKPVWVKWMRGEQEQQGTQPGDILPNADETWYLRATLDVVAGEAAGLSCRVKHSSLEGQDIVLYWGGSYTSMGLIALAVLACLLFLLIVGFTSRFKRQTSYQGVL
Summary of the method: (§1)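 C1R cells expressing human CD1d were pulsed with lipid at a range of concentrations. 5 × 10⁴ pulsed targets were co-cultured with 2 × 10⁴ human iNKT line cells at 37 °C for 36 h. IFN-γ and IL-4 in the harvested supernatants were quantified by ELISA, and IFN-γ/IL-4 and IL-4/IFN-γ ratios were derived from these values.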

[2] = target: T1, Antigen-presenting glycoprotein CD1d (Homo sapiens); assay: Binding affinity to C1R-hCD1d expressed in human B cells assessed as activation of IL-4 release in human iNKT cells upto 100 ng/ml after 36 hrs by ELISA; summary of the method: as §1
[3] = target: T1, Antigen-presenting glycoprotein CD1d (Homo sapiens); assay: Binding affinity to C1R-hCD1d expressed in human B cells assessed as increase in IFN-gamma/IL4 ratio in mouse iNKT cells upto 100 ng/ml after 36 hrs by ELISA
[4] = target: T1, Antigen-presenting glycoprotein CD1d (Homo sapiens); assay: Binding affinity to C1R-hCD1d expressed in human B cells assessed as increase in Th1 cytokine release in mouse iNKT cells upto 100 ng/ml after 36 hrs by ELISA
[5] = target: T1, Antigen-presenting glycoprotein CD1d (Homo sapiens); assay: Binding affinity to C1R-hCD1d expressed in human B cells assessed as change in IFN-gamma/IL4 ratio in human iNKT cells upto 100 ng/ml after 36 hrs by ELISA; summary of the method: as §1
[6] = target: T1, Antigen-presenting glycoprotein CD1d (Homo sapiens); assay: Binding affinity to C1R-hCD1d expressed in human B cells assessed as increase in Th2 cytokine release in mouse iNKT cells upto 100 ng/ml after 36 hrs by ELISA

Structure (SMILES) | Activity [1] | Activity [2] | Activity [3] | Activity [4] | Activity [5] | Activity [6]
CCCCCCCCCCCCCCCCCCCCCCCCCC(=O)N[C@@H](CO[C@H]1O[C@H](CO)[C@H](O)[C@H](O)[C@H]1O)[C@H](O)[C@H](O)CCCCCCCCCCCCCC | Active | Active | Active | Active | inactive | 
CCCCC/C=C\C/C=C\CCCCCCCCCC(=O)N[C@@H](CO[C@H]1O[C@H](CO)[C@H](O)[C@H](O)[C@H]1O)[C@H](O)[C@H](O)CCCCCCCCCCCCCC |  |  | Active | Active | inactive | Active
CCCCCCCCCCCCCCCCCCCCCCCCCC(=O)N[C@@H](CO[C@H]1O[C@H](CO)[C@H](O)[C@H](O)[C@H]1O)[C@H](O)[C@H](O)CCCCCCCCCCC | Active | Active | Active | Active | inactive | Active

Continued, values first:

Activity [1] | Activity [2] | Activity [3] | Activity [4] | Activity [5] | Activity [6] | Structure (SMILES)
Active | Active | Active | Active | inactive | Active | CCCCCCCCCCCCCCCCCCCCCCCCCC(=O)N[C@@H](CO[C@H]1O[C@H](CO)[C@H](O)[C@H](O)[C@H]1O)[C@H](O)[C@H](O)CCCCC
Active | Active | Active | Active | inactive | Active | CCCCCCCCCCCCCCCCCCCCCCCCCC(=O)N[C@@H](CO[C@H]1O[C@H](CO)[C@H](O)[C@H](O)[C@H]1O)[C@H](O)[C@H](O)CCCCCCCC
